Test results reported in publication PMC6690761 (Bioorganic & medicinal chemistry letters, 2019).

Molecular target: T1, murine PDS (Mus musculus, UniProt Q9R155)
T1 sequence (Q9R155 1-780): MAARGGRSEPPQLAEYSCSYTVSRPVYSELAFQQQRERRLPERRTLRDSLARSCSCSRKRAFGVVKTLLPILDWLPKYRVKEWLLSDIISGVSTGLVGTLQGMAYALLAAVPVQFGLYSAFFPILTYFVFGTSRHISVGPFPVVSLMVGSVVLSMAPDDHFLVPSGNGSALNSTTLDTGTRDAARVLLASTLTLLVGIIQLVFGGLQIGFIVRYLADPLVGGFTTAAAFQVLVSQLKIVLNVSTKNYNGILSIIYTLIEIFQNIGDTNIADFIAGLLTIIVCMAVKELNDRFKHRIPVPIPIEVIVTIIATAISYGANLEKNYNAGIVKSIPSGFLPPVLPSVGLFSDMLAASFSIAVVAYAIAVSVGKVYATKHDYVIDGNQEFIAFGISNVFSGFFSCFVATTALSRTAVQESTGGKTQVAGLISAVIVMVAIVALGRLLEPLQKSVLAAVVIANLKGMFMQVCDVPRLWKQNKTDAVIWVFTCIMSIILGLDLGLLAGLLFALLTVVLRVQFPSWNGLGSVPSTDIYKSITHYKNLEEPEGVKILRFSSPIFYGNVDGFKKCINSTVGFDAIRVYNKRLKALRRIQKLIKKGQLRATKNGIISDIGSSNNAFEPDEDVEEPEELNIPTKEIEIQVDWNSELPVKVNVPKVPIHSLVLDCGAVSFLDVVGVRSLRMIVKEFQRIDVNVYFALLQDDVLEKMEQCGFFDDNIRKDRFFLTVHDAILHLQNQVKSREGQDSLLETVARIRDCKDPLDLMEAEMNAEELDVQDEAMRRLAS
Test: functional cell-based assay of PDS-mediated Cl-/I- exchange
Settings: Fischer rat thyroid cells expressing murine PDS
Outline: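 Fischer rat thyroid cells stably co-expressing murine pendrin and the halide-sensitive fluorescent protein EYFP-H148Q/I152L/F46L. Pendrin-mediated Cl–/I– exchange is followed through this halide-sensing fluorescent reporter. Inhibition is reported as IC50.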

PDS inhibition activity (in words) | SMILES
minimal PDS inhibition activity | Cn1nc(C(=O)O)c2c1CCN(C(=O)Nc1ccc(Cl)cc1)C2 [Compound 21]
minimal PDS inhibition activity | CCOC(=O)c1nn(C)c2c1CN(C(=O)Nc1ccc(Cl)cc1)CC2 [Compound 20]
